The nature of data set [1]: Protein binding in dog plasma. It is filed as ADME, cell-free, Canis lupus familiaris. As to conditions: read-out: PPB (converted).
Data set [2] concerns the target T1, Adenosine receptor A2b (Homo sapiens) (UniProt P29275).
T1 sequence (whole entry): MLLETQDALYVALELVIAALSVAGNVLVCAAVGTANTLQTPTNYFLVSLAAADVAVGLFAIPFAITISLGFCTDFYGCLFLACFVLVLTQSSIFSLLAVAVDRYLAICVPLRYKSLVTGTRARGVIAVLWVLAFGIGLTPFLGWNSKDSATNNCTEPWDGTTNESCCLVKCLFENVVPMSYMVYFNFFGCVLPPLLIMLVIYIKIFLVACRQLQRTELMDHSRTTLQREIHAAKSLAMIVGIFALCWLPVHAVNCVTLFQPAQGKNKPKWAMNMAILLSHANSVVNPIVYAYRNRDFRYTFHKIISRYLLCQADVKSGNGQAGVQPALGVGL
In words: Antagonist activity at human A2B receptor expressed in HEK293 cell membranes assessed as inhibition of NECA-induced cAMP level at 10 uM pretreated for 15 mins followed by NECA addition measured after 15 mins by HTRF assay. It is filed as functional, cell-based. In outline:
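HTRF cAMP functional assay on the human receptor isoform, run in triplicate at 12 concentrations with a top concentration of 10 µM, in two independent experiments. Inhibition at 10 µM is recorded where no Ki could be derived.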
A general note: Changes in cAMP serve as a functional read-out for many G protein-coupled receptors.

Data set [3] is described as follows: Oral bioavailability in Wistar rat at 10 mg/kg administered via gavage by LC-MS/MS analysis. Format: ADME, organism-based. The conditions noted are these: in vivo. Put shortly: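 Male Wistar rats, n = 4; oral dose 10 mg/kg as suspension in 1% Tween 80 with 0.5% w/v NaCMC; values are means.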
The nature of data set [4]: Systemic clearance in Wistar rat at 3 mg/kg, iv by LC-MS/MS analysis. As to conditions: in vivo. Format: ADME, organism-based. In outline: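 Male Wistar rats, n = 4; iv dose 3 mg/kg in 10% NMP, 10% Cremophor EL, acetate buffer pH 4.2 q.s.; values are means.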
The nature of data set [5]: Metabolic stability in mouse liver microsomes assessed as metabolic rate. It is filed as ADME, microsome. Put shortly:
(§1)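 Liver microsomes (mouse, rat, dog, human) at 0.125 mg/mL protein; metabolic rate expressed as nmol/min/mg.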
(Liver microsomes are a subcellular fraction often used to study metabolism.)

Data set [6] can be described thus: Metabolic stability in human liver microsomes assessed as metabolic rate. It is filed as ADME, microsome. Put shortly:
as §1

The nature of data set [7]: Permeability across basolateral to apical side in human Caco2 cells. Format: ADME, cell-based. As to conditions: caco-2. On the technique in general: Caco-2 cells form a polarised layer with tight junctions and transporters.

Here are results for one molecule from ChEMBL document CHEMBL4190330, “Discovery of Potent and Selective A2A Antagonists with Efficacy in Animal Models of Parkinson's Disease and Depression” (ACS Med Chem Lett, 2017).

As usually defined, the inhibition is the change of the read-out against control, counted positive when it falls. What is called bioavailability is the share of a dose that reaches the circulation, judged against a reference dose that is usually intravenous. For orientation: clearance means the rate of elimination divided by the concentration. Higher therefore signals efficient removal. In the case of `COCCOc1ccc(N2CCN(CCn3c(=O)n(C)c4c3nc(N)n3nc(-c5nccs5)nc43)CC2)cc1F`, the fraction unbound in data set [1] was 0.22. Besides, the inhibition in data set [2] is less than 50%. Besides, the bioavailability in data set [3] was found to be 32%. Further, the clearance in data set [4] was determined as 45 mL/min/kg. For the same molecule, the values for the Drug metabolism in data set [5] and in data set [6] were 0.08 nmol/min/mg and 0.14 nmol/min/mg, respectively. Further, in data set [7], the permeability result is listed as “Permeable”.
